Data set [1] has as its system Plasmodium falciparum. Nature of the data set: Antiplasmodial activity against the multidrug-resistant Plasmodium falciparum […] infected in human red blood cells assessed as reduction in parasite growth after 48 hrs by Hoechst 33342 staining based flow cytometric analysis. Format: functional, organism-based. An outline of the steps:
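Ring-stage cultures (>80% rings) at 1% parasitaemia in A+ human erythrocytes, 2% haematocrit. Medium RPMI 1640 with 10% A+ serum, 37°C, 5% CO2/5% O2. Compounds in DMSO at 1.56–100 µg/mL final, DMSO ≤1%. After 48 h, cells stained with Hoechst 33342 and 1×10^4 counted by flow cytometry. IC50 from logistic dose-response regression; three independent experiments in triplicate.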
In general terms: A flow cytometer gives signals particle by particle.

Data set [2] is described as follows: Selectivity index, ratio of CC50 for human HepG2 cells to IC50 for multidrug-resistant Plasmodium falciparum […]. Format: toxicity. The following applies: read-out: Ratio CC50/IC50. In short, it runs like this:
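Selectivity index = HepG2 CC50 / FCR-3 IC50. CC50 from MTT assay after 48 h exposure, A550. IC50 from 48 h Hoechst 33342 flow-cytometry assay.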

The subject of data set [3] is Plasmodium berghei. Put plainly: Antiplasmodial activity against GFP-harboring Plasmodium berghei sporozoites infected in human HepG2 cells assessed as reduction in parasite growth treated every 24 hrs by DAPI staining-based fluorescence microscopic analysis. Format: functional, organism-based. The following applies: HepG2, 24 h. In short, it runs like this: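 Collagen-coated wells seeded with HepG2 (P. berghei), HepG2-CD81 (P. yoelii) or primary human hepatocytes (P. falciparum). Sporozoites added: 5×10^3 to 1×10^4 per well to the cell lines, 2.5×10^4 per well to hepatocytes. Compounds given at infection: top 10 µg/mL plus seven serial dilutions, renewed at 3 h and then every 24 h. Cultures grown 40 h (cell lines) or 8 days (hepatocytes) at 37°C. Methanol-fixed, HSP70 immunolabelled, DAPI counterstained. IC50 from logistic regression; triplicate.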

A short description of data set [4]: Cytotoxicity against human primary hepatocytes assessed as reduction in cell viability after 48 hrs by MTT assay. Format: cell-based, Hepatocyte. An outline of the steps: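 Cells seeded at 2 × 10^5 per well and allowed 24 h at 37°C, 5% CO2 to form a monolayer. Dilutions added in triplicate and incubated 48 h. MTT (2 mg/mL) then added for 4 h, followed by DMSO for 20 min at room temperature. Absorbance read at 550 nm; DMSO diluent and untreated cells served as negative controls. CC50 derived from the curve.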

A short description of data set [5]: Selectivity index, ratio of CC50 for human HepG2 cells expressing CD81 to IC50 for GFP-expressing Plasmodium yoelii sporozoites. Format: toxicity. The conditions noted are these: read-out: Ratio CC50/IC50. In short, it runs like this:
(§1)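 Selectivity index = CC50 (matching cell) / IC50 (matching parasite). Cell–parasite pairs: HepG2-CD81 with P. yoelii, HepG2 with P. berghei, human hepatocytes with P. falciparum.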

A short description of data set [6]: Selectivity index, ratio of CC50 for human primary hepatocytes to IC50 for GFP-expressing Plasmodium falciparum sporozoites. Format: toxicity. The conditions noted are these: read-out: Ratio CC50/IC50. An outline of the steps:
as §1

Data set [7] concerns Plasmodium yoelii. Nature of the data set: Potency index, ratio of primaquine IC50 to compound IC50 for GFP-expressing Plasmodium yoelii sporozoites infected in human HepG2 cells expressing CD81. Format: functional.
For data set [8], the system named is Plasmodium yoelii. Nature of the data set: Antiplasmodial activity against Plasmodium yoelii 17XNL sporozoites infected in BALB/c mouse assessed as parasite burden at 100 mg/kg, po measured at day 4 by […] (reference value: 0.06%). Format: functional. An outline of the steps: (§2)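 BALB/c mice (6-8 weeks, 20-23 g), n=4 per hybrid group and n=5 per control. Dosed orally at 100 mg/kg (100 µL) on days -1, 0, +1 and +2. Vehicle was DMSO 100%; primaquine diphosphate given at 30 mg/kg daily. On day 0, 5 x 10^3 cryopreserved P. yoelii 17XNL sporozoites injected i.v. Parasitaemia read by Giemsa smear and SYBR Green flow cytometry. Groups compared by Kruskal-Wallis test.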

Data set [9] relates to Plasmodium yoelii. Nature of the data set: Antiplasmodial activity against Plasmodium yoelii 17XNL sporozoites infected in BALB/c mouse assessed as incident of decrease in peripheral blood parasite levels at 100 mg/kg, po measured at day 1 by […] relative to control. Format: functional. Also on record: scale not given: the % may be the effect or the level left. In short, it runs like this: as §2

For data set [10], the system named is Plasmodium berghei. Put plainly: Antiplasmodial activity against GFP-expressing gametocytes of Plasmodium berghei sporozoites in Anopheles stephensi mosquitoes feeded on blood from infected Swiss mouse assessed as reduction in number of oocysts in mosquito midgut at 100 mg/kg, ip pretreated for 1.5 hrs followed by blood feeding of mosquito and measured at 8 days post mosquitoes infection by fluorescence microscopic method relative to control. Also on record: scale not given: the % may be the effect or the level left. Format: functional. In short, it runs like this: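 Swiss mice (female, 6 weeks) infected i.p. with PbGFP-infected red cells (200 µL, 3000 parasites/µL). Gametocytes monitored 4 days by Giemsa smear and exflagellation. Hybrid given i.p. at 100 mg/kg in DMSO 1.5 h before A. stephensi fed 1 h on mice with 1% gametocytes. Controls were untreated and DMSO-treated mice. Thirty mosquitoes per group dissected after 8 days. Midgut oocysts counted by fluorescence microscopy against control mosquitoes taken as 100%.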

In data set [11] the test system is Mus musculus. Nature of the data set: Acute toxicity in BALB/c mouse assessed as appearance of normal coloured mucosa at 300 to 500 mg/kg, po administered as single dose measured every day for 14 days. Format: organism-based. The following applies: in vivo, 336 h. In short, it runs like this:
(§3)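 Female BALB/c mice, 6-8 weeks old, 20-23 g, in groups of three. Single oral dose of 300 or 500 mg/kg; vehicle DMSO 100% given to controls. Mice watched for signs of toxicity for 4 h after dosing. Physical appearance, injury, pain and illness recorded daily for 14 days. Euthanasia in a CO2 chamber on day 14 or earlier if suffering.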

The subject of data set [12] is Mus musculus. Put plainly: Acute toxicity in BALB/c mouse assessed as effect on blood urea nitrogen level at 300 to 500 mg/kg, po administered as single dose measured at day 14. Format: organism-based. The following applies: in vivo.
For data set [13], the system named is Mus musculus. Nature of the data set: Induction of alanine transferase level in BALB/c mouse at 300 to 500 mg/kg, po administered as single dose measured at day 14 (reference value: 34 to 78 U/L). Format: organism-based. The following applies: in vivo. In short, it runs like this: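 BALB/c female mice (6-8 weeks, 20-23 g), groups of three, given one oral dose of 300 or 500 mg/kg; DMSO 100% vehicle for controls. Observed 4 h after dosing, then daily for 14 days. Euthanized on day 14 or on signs of suffering. Blood biochemistry, including alanine transferase, compared with the range in untreated mice.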

The nature of data set [14]: Genotoxicity in Salmonella typhimurium TA1535 harboring pSK1002 assessed as bacterial survival at 0.001 to 0.063 mg/ml after 4 hrs in presence of Sprague-Dawley rat liver S9 fraction by SOS/umu assay relative to control. Format: toxicity, organism-based. The following applies: salmonella enterica subsp. enterica serovar typhimurium; read-out: Survival. In short, it runs like this: (§4)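 Log-phase S. typhimurium TA1535/pSK1002 (OD600 0.15–0.4) exposed for 4 h at 37°C with shaking, with 10% rat S9 mix or PBS. Eleven twofold dilutions tested from 1 mg/mL final; DMSO as solvent control. A600 read. Survival expressed as % of negative-control A600.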

Data set [15] is described as follows: Genotoxicity in Salmonella typhimurium TA1535 harboring pSK1002 assessed as bacterial survival at 0.001 to 0.063 mg/ml after 4 hrs in absence of Sprague-Dawley rat liver S9 fraction by SOS/umu assay relative to control. Format: toxicity, organism-based. The following applies: salmonella enterica subsp. enterica serovar typhimurium; read-out: Survival. In short, it runs like this:
as §4

In data set [16] the test system is Mus musculus. Nature of the data set: Acute toxicity in BALB/c mouse assessed as behavioral changes at 300 mg/kg, po administered as single dose measured every day for 14 days. Format: organism-based. The following applies: in vivo, 336 h. In short, it runs like this:
as §3

In data set [17] the test system is Mus musculus. Nature of the data set: Acute toxicity in BALB/c mouse assessed as effect on feeding habbit at 300 mg/kg, po administered as single dose measured every day for 14 days. The following applies: in vivo, 336 h. Format: organism-based. An outline of the steps: as §3

The values that follow come from ChEMBL document CHEMBL4270646, “Novel antimalarial chloroquine- and primaquine-quinoxaline 1,4-di-N-oxide hybrids: Design, synthesis, Plasmodium life cycle stage profile, and preliminary toxicity studies” (Eur J Med Chem, 2018).

In general, IC50 refers to the concentration needed to halve the response being measured. Usually CC50 stands for the concentration that lowers cell viability or growth by half.

Turning to `COc1cc(NC(C)CCCNC(=O)c2c(C)[n+]([O-])c3ccccc3[n+]2[O-])c2ncccc2c1` (configuration not stated), the results for the IC50 in data set [1] and in data set [3] were 68.2 µM and 5.19 µM, respectively. The selectivity ratio was 0.58 in data set [2], 153 in [5] and 39.5 in data set [6]. For the same compound, the CC50 at 48 h in [4] was above 213 µM. The “Ratio IC50” value in [7] turned out to be 1.5. The Activity in data set [8] was 0%; in data set [9], 25%; in [10], 92%; in data set [11], “Non-Toxic”; in [12] it was “Non-Toxic”; in [13], 82 U/L. Further, the Activity entry in data set [16] and in [17] was “Non-Toxic” in each case. The viability at 4 h in data set [14] and in [15] was above 80% throughout.
